Measurements pooled from the literature.
Compare with care: the assays were run in different laboratories.
Target: Receptor tyrosine-protein kinase erbB-2 (ERBB2, Homo sapiens, UniProt P04626)

`COc1cc(-c2cn(C3CCc4c(F)cccc4N(CC(F)(F)F)C3=O)nn2)ccc1-n1cnc(C)c1` (centres unmarked) gave a remaining binding of 100% (cell-free assay, competition with immobilised ligand; 1 µM).
`C=CC(=O)N1CCC(C(=O)NCC(=O)N2CCN(c3nc(-c4cnc(N)nc4C(F)F)nc(N4CCOCC4)n3)CC2)CC1` has a remaining binding of 70% (binding, competition with immobilised ligand; 1 µM).
For `O=C(c1ccc(Nc2ncc(Cl)c(-c3cc4ccccc4s3)n2)cc1)N1CCC(N2CCCC2)CC1`, the remaining binding was 100% (binding, competition with immobilised ligand; 1 µM).
For `N#CC1(c2ccccn2)CCN(Cc2cc(C(=O)N3CCCC3)c(=O)n3ccccc23)CC1`, the remaining binding was 95% (cell-free assay, competition with immobilised ligand; 1 µM).
For `CN(C)c1nccc(-c2cnn3ncccc23)n1`, the remaining binding was 100% (binding; 1 µM).
`O=C(Nc1cccnn1)N1CC(C/C=C/c2cncc(Oc3ccc(C(F)(F)F)cn3)n2)C1` has a remaining binding of 83% (cell-free assay, competition with immobilised ligand; 1 µM).
`c1cnn2ncc(-c3ccnc(N4CCC45COC5)n3)c2c1` has a remaining binding of 86% (binding; 1 µM).
`O=C(NCCCN1CCOCC1)c1ccc(Nc2ncc(Cl)c(-c3ccc(Cl)s3)n2)cc1` gave a remaining binding of 80% (binding, competition with immobilised ligand; 1 µM).
`c1cncc(-c2cccc(Nc3nccc(NC4CCCCC4)n3)c2)c1` gave a remaining binding of 51% (binding, competition with immobilised ligand; 10 µM).
`O=C(NCC1CCOCC1)c1n[nH]cc1NC(=O)c1c(F)cccc1F` gave a remaining binding of 90% (binding, competition with immobilised ligand; 1 µM).
For `CN(c1nccc(-c2cnn3ncccc23)n1)C1CC1`, the remaining binding was 85% (binding; 1 µM).
For `Nc1cnc(N2CCc3cc(S(=O)(=O)Nc4c(F)cc(Cl)cc4F)cc(N4CCCC4=O)c32)nc1`, the remaining binding was 100% (cell-free assay, competition with immobilised ligand; 1 µM).
With `N[C@@H]1CCN(c2nccc(-c3cnn4ncccc34)n2)C1` the remaining binding was 100% (binding; 1 µM).
`C[C@@H]1CN(c2ccc3ncc(-c4ccc5[nH]nc(C6CC6)c5c4)n3n2)C[C@H](C)O1` gave a remaining binding of 87% (binding, competition with immobilised ligand; 50 nM).
With `C[C@@H]1CCN(c2nccc(-c3cnn4ncccc34)n2)C1` the remaining binding was 90% (binding; 1 µM).
`C[C@@H](c1cccc(C#N)c1)n1cc(Cl)cc(C(N)=O)c1=N` has a remaining binding of 96% (cell-free assay, competition with immobilised ligand; 1 µM).
`CC(C)(C)c1ccc(-c2nc(CBr)nn2-c2cccc(O)c2)cc1` has a remaining binding of 84% (cell-free assay, competition with immobilised ligand; 10 µM).
`CNC(=O)Nc1ccc2c(c1)[C@@]1(CC2)OC(=O)N(CC(=O)N(Cc2ccc(F)cc2)[C@@H](C)C(F)(F)F)C1=O` has a remaining binding of 98% (cell-free assay, competition with immobilised ligand; 1 µM).
The remaining binding of `COc1cnc(Nc2cccc(S(N)(=O)=O)c2)nc1N1CCN(c2ccccc2)C(=O)C1` is reported as 100% (binding, competition with immobilised ligand; 1 µM).
`Nc1ncc2c(n1)-c1c([nH]c3ccc(C#CC4CC4)cc13)CCCC2` gave a remaining binding of 91% (binding, competition with immobilised ligand; 1 µM).
`O=C(c1ccc(Nc2ncc(Cl)c(-c3ccc(Cl)s3)n2)cc1)N1CCC(N2CCCC2)CC1` has a remaining binding of 82% (binding, competition with immobilised ligand; 1 µM).
The remaining binding of `COc1cnc(Nc2cccc(S(N)(=O)=O)c2)nc1N1CCN(c2ccccc2)CC1` is reported as 100% (binding, competition with immobilised ligand; 1 µM).
`CS(=O)(=O)NCC[C@H](NC(=O)c1cncc2c1cnn2-c1ccc(F)cc1)c1ccnc(S(C)(=O)=O)c1` gave a remaining binding of 100% (cell-free assay, competition with immobilised ligand; 1 µM).
